Data from ChEMBL document CHEMBL1122194, “Prodrugs of L-cysteine as liver-protective agents. 2(RS)-Methylthiazolidine-4(R)-carboxylic acid, a latent cysteine” (J Med Chem, 1982).

Experiments:
Mus musculus [1] = organism: Mus musculus; test: Tested for Protection from Acetaminophen-Induced Liver Necrosis in Mice, Number of animals(mice) with liver necrosis was determined after 0 hour; assay type: functional
Mus musculus [2] = organism: Mus musculus; test: Tested for Protection from Acetaminophen-Induced Liver Necrosis in Mice, Number of animals(mice) with grade 3+ liver necrosis was determined after 48 hours
Mus musculus [3] = organism: Mus musculus; test: Tested for Protection from Acetaminophen-Induced Liver Necrosis in Mice, Number of animals(mice) with liver necrosis was determined after 1 hr; assay type: functional
Mus musculus [4] = organism: Mus musculus; test: Tested for Protection from Acetaminophen-Induced Liver Necrosis in Mice (in 18 animals) and the deaths were observed after the 48 hours due to liver necrosis; assay type: functional
Method in brief: (§1)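 Male Swiss-Webster mice (18–33 g) were randomized and given acetaminophen 750 mg/kg. Protective agents or saline followed 30 min later. Deaths were counted over 48 h with food and water ad libitum, then survivors were killed by cervical dislocation. Livers were formalin-fixed and sectioned, stained with H&E and Gomori reticulum stain, and necrosis was graded 0 to 4+ by Mitchell criteria. Counts pooled up to two independent experiments.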

Mus musculus [5] = organism: Mus musculus; test: Tested for Protection from Acetaminophen-Induced Liver Necrosis in Mice, Number of animals(mice) with grade 4+ liver necrosis was determined after 48 hr
Mus musculus [6] = organism: Mus musculus; test: Tested for 17 animals(mice) and the deaths were observed after the 48 hours due to liver necrosis; assay type: functional; method in brief: as §1
Mus musculus [7] = organism: Mus musculus; test: Tested for Protection from Acetaminophen-Induced Liver Necrosis in Mice (18 animals) and the deaths were observed after the 48 hours due to liver necrosis; Death due to hemorrhagic necrosis of the liver; assay type: functional; method in brief: as §1
Mus musculus [8] = organism: Mus musculus; test: Tested for Protection from Acetaminophen-Induced Liver Necrosis in Mice (in 17 animals) and the deaths were observed after the 48 hours due to liver necrosis; assay type: functional; method in brief: as §1
Mus musculus [9] = organism: Mus musculus; test: Tested for Protection from Acetaminophen-Induced Liver Necrosis in Mice, Number of animals(mice) with grade 2+ liver necrosis was determined after 48 hours
[10] = Lethal dose after intraperitoneal administration in mice was determined; assay type: toxicity, organism-based; details: mouse, in vivo, ip
Mus musculus [11] = organism: Mus musculus; test: Tested for Protection from Acetaminophen-Induced Liver Necrosis in Mice, necrosis was determined after 3 hour; assay type: functional
Mus musculus [12] = organism: Mus musculus; test: Tested for 10 animals(mice) and the deaths were observed after the 48 hours due to liver necrosis; assay type: functional; method in brief: as §1
Mus musculus [13] = organism: Mus musculus; test: Tested for Protection from Acetaminophen-Induced Liver Necrosis in Mice (in 10 animals) and the deaths were observed after the 48 hours due to liver necrosis; assay type: functional; method in brief: as §1

| Structure (SMILES) | No. of animals with liver necrosis (Mus musculus [1]) | No. of animals with grade 3+ liver necrosis (Mus musculus [2]) | No. of animals with grade 4+ liver necrosis (Mus musculus [5]) | further results |
| --- | --- | --- | --- | --- |
| CC(=O)N[C@@H](CS)C(=O)O.CC(=O)Nc1ccc(O)cc1 | 13 | 1 | 1 | No. of animals with liver necrosis (Mus musculus [3]): 3; Deaths (Mus musculus [4]): 1 |
| CC(=O)N[C@@H](CS)C(=O)O [ACETYLCYSTEINE] | 15 |  |  | No. of animals with liver necrosis (Mus musculus [3]): 2; Deaths (Mus musculus [6]): 0 |
| CC(=O)Nc1ccc(O)cc1.CC1N[C@H](C(=O)O)CS1 | 17 |  | 1 | Deaths (Mus musculus [7]): 1 |
| CC(=O)Nc1ccc(O)cc1 [ACETAMINOPHEN] | 1 | 7 | 8 | Deaths (Mus musculus [8]): 11; No. of animals with grade 2+ liver necrosis (Mus musculus [9]): 1 |
| O=C(O)C1CSCN1 (configuration not stated) [TIMONACIC] | 9 |  |  | LD50 [10]: 164 mg/kg; No. of animals with liver necrosis (Mus musculus [11]): 1; Deaths (Mus musculus [12]): 3 |
| CC1N[C@H](C(=O)O)CS1 (some centres not stated) | 17 |  |  | Deaths (Mus musculus [6]): 0 |
| CC(=O)Nc1ccc(O)cc1.O=C(O)C1CSCN1 | 1 | 4 | 2 | No. of animals with grade 2+ liver necrosis (Mus musculus [9]): 1; Deaths (Mus musculus [13]): 4 |
